These results are taken from ChEMBL document CHEMBL1138193, “Synthesis and biological activity of 7-phenyl-6,9-dihydro-3H-pyrrolo[3,2-f]quinolin-9-ones: a new class of antimitotic agents devoid of aromatase activity” (J Med Chem, 2006).

Structures are written as SMILES. Activity calls are given as the source filed them. The rule behind the calls is not given here.

The test system of one data set is HeLa. Kind of data set: Cytotoxicity against human HeLa cells by MTT assay. Format: functional, cell-based. In a few lines:
(§1)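 MTT colorimetric proliferation assay on human and murine tumour cell lines. Compounds tested over 50 to 0.1 µM; IC50 calculated from the concentration response.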
In general terms: Tetrazolium assays rely on reduction of a dye to a coloured formazan, in cell work by metabolically active cells.

Another data set has as its system HT-29. Kind of data set: Cytotoxicity against human HT29 cells by MTT assay. Format: functional, cell-based. In a few lines:
as §1

The subject of data set [1] is BNL. Kind of data set: Cytotoxicity against BNL 1ME A.7R.1 cells subcutaneously implanted in BALB/c mouse at 40 mg/kg, ip. Format: functional. The conditions noted are these: route intraperitoneal. In a few lines:
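Male Balb/c mice implanted subcutaneously in the dorsal region with 10⁷ syngenic hepatocarcinoma cells. From day 2, daily intraperitoneal dosing at 40 mg/kg, with saline and vehicle control groups (n = 8-12 per group). Tumour measured daily by calipers over 10 days; volume = A × B²/2. Means ± SE.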

For data set [2], the target named is T1, Aromatase (Homo sapiens, UniProt P11511).
T1 sequence (P11511 whole entry): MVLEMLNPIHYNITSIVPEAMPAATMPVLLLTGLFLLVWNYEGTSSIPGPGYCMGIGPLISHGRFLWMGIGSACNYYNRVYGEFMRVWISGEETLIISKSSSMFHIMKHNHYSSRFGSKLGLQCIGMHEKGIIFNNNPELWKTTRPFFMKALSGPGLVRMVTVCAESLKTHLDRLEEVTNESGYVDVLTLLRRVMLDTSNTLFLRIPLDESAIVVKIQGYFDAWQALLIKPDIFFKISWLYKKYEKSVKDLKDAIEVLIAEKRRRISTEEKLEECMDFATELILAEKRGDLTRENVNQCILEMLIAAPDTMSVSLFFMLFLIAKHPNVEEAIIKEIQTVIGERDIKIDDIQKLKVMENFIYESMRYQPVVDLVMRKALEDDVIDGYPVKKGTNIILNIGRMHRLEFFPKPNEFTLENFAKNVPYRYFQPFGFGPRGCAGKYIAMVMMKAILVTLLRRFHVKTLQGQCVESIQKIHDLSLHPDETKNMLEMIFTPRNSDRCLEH
Kind of data set: Inhibition of aromatase activity in H295R cells at 10 uM. Format: cell-based. In a few lines:
(§2)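 H295R cells cultured 24 h in DMEM-F12 with or without forskolin (25 µM). Compound (5, 10 or 15 µM) added 1 h before [1β-³H]androstenedione substrate (0.5 µM), then 2 h further exposure. Modified tritiated water release read-out as pmol ³H₂O/h/mg protein. Letrozole reference. Mean ± SEM of three experiments in triplicate.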

In the next data set the test system is PT-45. Kind of data set: Cytotoxicity against human PT45 cells by MTT assay. Format: functional, cell-based. Put shortly: as §1
In data set [3] the target is T2, Tubulin (Homo sapiens) (UniProt P68371+Q9H4B7+P0DPH7+P68366+Q13509+Q71U36+P04350+Q3ZCM7+P07437+P68363+Q9BQE3+Q6PEY2+Q13885+Q9BVA1+Q9BUF5). Kind of data set: Inhibition of tubulin polymerization at 5 uM. Format: protein-complex assay. Put shortly:
(§3)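 Fluorimetric microtubule polymerization kit using purified tubulin. Compound at 5, 2.5, 1.25 and 0.625 µM; fluorescence (ex 355/em 450 nm) read every minute for 60 min. Taxol and vincristine (3 µM) as references.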

In a further data set the test system is MCF7. The data set can be described thus: Cytotoxicity against human MCF7 cells by MTT assay. Format: functional, cell-based. Put shortly: as §1
Data set [4] has as its system HepG2. Kind of data set: Cytotoxicity against human HepG2 cells by MTT assay. Format: functional, cell-based. Put shortly:
as §1

The target in data set [5] is T1, Aromatase. Kind of data set: Inhibition of aromatase activity in H295R cells at 15 uM. Format: cell-based. In a few lines:
as §2

For a further data set, the system named is A549. The data set can be described thus: Cytotoxicity against human A549 cells by MTT assay. Format: functional, cell-based.
Data set [6] relates to BNL. The data set can be described thus: Cytotoxicity against mouse BNL cells by MTT assay. Format: functional, cell-based. Put shortly: as §1
Data set [7] concerns OVCAR-3. The data set can be described thus: Cytotoxicity against human Ovcar3 cells by MTT assay. Format: functional, cell-based. Put shortly:
as §1

The subject of the next data set is 4T1. Kind of data set: Cytotoxicity against mouse 4T1 cells by MTT assay. Format: functional, cell-based. In a few lines:
as §1

In another data set the test system is ARO. Kind of data set: Cytotoxicity against human Aro cells by MTT assay. Format: functional, cell-based. Put shortly: as §1
A further data set relates to NCI-H295R. The data set can be described thus: Cytotoxicity against human H295R cells by MTT assay. Format: functional, cell-based. In a few lines: as §1
In data set [8] the test system is OVCAR-3. The data set can be described thus: Cell cycle arrest at G2/M phase in Ovcar3 cells at 5-10 uM. Format: functional, Homo sapiens.
In data set [9] the target is T2, Tubulin (Homo sapiens). Kind of data set: Inhibition of tubulin polymerization at 2.5 uM. Format: protein-complex assay. In a few lines:
as §3

Data set [10] concerns the target T2, Tubulin (Homo sapiens). The data set can be described thus: Microtubule disassembly in Ovcar3 cells at 5 uM. The note with it: OVCAR-3. Format: functional, cell-based. In a few lines:
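Ovcar-3 cells exposed 18 h to 5 µM (drug-free and vincristine 5 µM controls), fixed, stained with anti-β-tubulin antibody, and microtubule distribution examined by fluorescence microscopy.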

In data set [11] the target is T1, Aromatase. Kind of data set: Inhibition of aromatase activity in H295R cells at 5 uM. Format: cell-based. Put shortly: as §2
For data set [12], the system named is HepG2. The data set can be described thus: Cell cycle arrest at G2/M phase in HepG2 cells at 5-10 uM. Format: functional, Homo sapiens.

Usually IC50 stands for the concentration at which inhibition is half-maximal.

In the case of `O=c1cc(-c2ccccc2)[nH]c2ccc3[nH]ccc3c12`, the IC50 stood at 700 nM in the data set with HeLa; 2000 nM in the data set on HT-29; 500 nM in the data set on PT-45; 800 nM in the data set with MCF7; 8000 nM in the data set with HepG2 [4]; 1000 nM in the data set with A549. The half-maximal inhibitory concentration (IC50) is 3000 nM in the data set with BNL [6]; 6000 nM in the data set with OVCAR-3 [7]; 2000 nM in the data set with 4T1; 700 nM in the data set on ARO; 400 nM in the data set on NCI-H295R. The Activity in the data set on BNL [1] was 83.2%; on Aromatase [2], “Not Active”; on Tubulin (Homo sapiens) [3] it was “Dose-dependent effect”; at Aromatase [5], “Not Active”; in the data set with OVCAR-3 [8] it was 62%; on Tubulin (Homo sapiens) [9], “Dose-dependent effect”. Also, the Activity entry on Aromatase [11] is reported as “Not Active”; with HepG2 [12], 47.7%. Moreover, the outcome at Tubulin (Homo sapiens) [10] was Active.
